From ChEMBL document CHEMBL1138528, “Discovery of tetrasubstituted imidazolines as potent and selective neuropeptide Y Y5 receptor antagonists: reduced human ether-a-go-go related gene potassium channel binding affinity and potent antiobesity effect” (J Med Chem, 2009)

How the values were obtained:
[1] = target: T1, Neuropeptide Y receptor type 5 (Homo sapiens, UniProt Q15761); assay: Displacement of [125I]PYY from human recombinant neuropeptide Y5 receptor expressed in mouse LMtk- cells; format: cell-based
T1 sequence (Q15761 whole entry): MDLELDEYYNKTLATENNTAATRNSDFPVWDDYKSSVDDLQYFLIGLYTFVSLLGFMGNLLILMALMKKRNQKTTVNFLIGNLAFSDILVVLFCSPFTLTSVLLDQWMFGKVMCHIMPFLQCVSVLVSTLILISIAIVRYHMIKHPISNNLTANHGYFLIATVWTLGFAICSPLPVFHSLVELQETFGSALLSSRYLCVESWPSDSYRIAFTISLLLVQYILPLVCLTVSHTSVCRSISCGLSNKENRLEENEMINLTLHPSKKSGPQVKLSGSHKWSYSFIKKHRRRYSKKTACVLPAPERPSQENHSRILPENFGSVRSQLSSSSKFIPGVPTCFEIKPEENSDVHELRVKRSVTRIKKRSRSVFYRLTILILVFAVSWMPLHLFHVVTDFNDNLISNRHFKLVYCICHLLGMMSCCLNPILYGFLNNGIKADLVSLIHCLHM

[2] = Octanol-water distribution coefficient, log D at pH 7.4; format: physicochemical
[3] = Metabolic stability in rat hepatocytes assessed as hepatic clearance by serum incubation method; format: ADME, cell-based, Liver, Hepatocyte
[4] = target: Voltage-gated inwardly rectifying potassium channel KCNH2 (Homo sapiens, UniProt Q12809);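 further: radioligand displacement binding to human ERG expressed in HEK293 cells, using a [35S]-labelled spiro-benzopyran-piperidine methanesulfonamide as the displaced ligand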
[5] = Ratio of drug level from brain to plasma in Sprague-Dawley rat at 10 mg/kg, po after 2 hrs; format: ADME, organism-based; parameters: dose 10 mg/kg, route oral
How it was run: (§1)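 Male SD rats (7-10 weeks, 200-400 g) dosed orally at 10 mg/kg in 0.5% methylcellulose; at 2 h aortic blood taken under isoflurane. Plasma, brain homogenate (sonicated in water) and CSF deproteinized with 3-fold ethanol plus internal standard, -20 °C 20 min, centrifuged; LC/MS/MS with relative calibration curve. Mean, n = 2-3.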

[6] = tested on: Brain; assay: Drug level in Sprague-Dawley rat brain at 10 mg/kg, po after 2 hrs; format: ADME, organism-based; parameters: dose 10 mg/kg, route oral; settings: in vivo; how it was run: as §1
[7] = Drug level in Sprague-Dawley rat cerebrospinal fluid at 10 mg/kg, po after 2 hrs; format: ADME, organism-based; parameters: dose 10 mg/kg, route oral; settings: Sprague-Dawley, cerebrospinal fluid, read-out: Drug uptake; how it was run: as §1
[8] = Plasma concentration in Sprague-Dawley rat at 10 mg/kg, po after 2 hrs; format: ADME, organism-based; parameters: dose 10 mg/kg, route oral; how it was run: as §1
[9] = Ratio of drug level from cerebrospinal fluid to brain in Sprague-Dawley rat at 10 mg/kg, po after 2 hrs; format: ADME, organism-based, CSF/Brain; parameters: dose 10 mg/kg, route oral; settings: in vivo

Sequence of Voltage-gated inwardly rectifying potassium channel KCNH2 (Q12809 whole entry): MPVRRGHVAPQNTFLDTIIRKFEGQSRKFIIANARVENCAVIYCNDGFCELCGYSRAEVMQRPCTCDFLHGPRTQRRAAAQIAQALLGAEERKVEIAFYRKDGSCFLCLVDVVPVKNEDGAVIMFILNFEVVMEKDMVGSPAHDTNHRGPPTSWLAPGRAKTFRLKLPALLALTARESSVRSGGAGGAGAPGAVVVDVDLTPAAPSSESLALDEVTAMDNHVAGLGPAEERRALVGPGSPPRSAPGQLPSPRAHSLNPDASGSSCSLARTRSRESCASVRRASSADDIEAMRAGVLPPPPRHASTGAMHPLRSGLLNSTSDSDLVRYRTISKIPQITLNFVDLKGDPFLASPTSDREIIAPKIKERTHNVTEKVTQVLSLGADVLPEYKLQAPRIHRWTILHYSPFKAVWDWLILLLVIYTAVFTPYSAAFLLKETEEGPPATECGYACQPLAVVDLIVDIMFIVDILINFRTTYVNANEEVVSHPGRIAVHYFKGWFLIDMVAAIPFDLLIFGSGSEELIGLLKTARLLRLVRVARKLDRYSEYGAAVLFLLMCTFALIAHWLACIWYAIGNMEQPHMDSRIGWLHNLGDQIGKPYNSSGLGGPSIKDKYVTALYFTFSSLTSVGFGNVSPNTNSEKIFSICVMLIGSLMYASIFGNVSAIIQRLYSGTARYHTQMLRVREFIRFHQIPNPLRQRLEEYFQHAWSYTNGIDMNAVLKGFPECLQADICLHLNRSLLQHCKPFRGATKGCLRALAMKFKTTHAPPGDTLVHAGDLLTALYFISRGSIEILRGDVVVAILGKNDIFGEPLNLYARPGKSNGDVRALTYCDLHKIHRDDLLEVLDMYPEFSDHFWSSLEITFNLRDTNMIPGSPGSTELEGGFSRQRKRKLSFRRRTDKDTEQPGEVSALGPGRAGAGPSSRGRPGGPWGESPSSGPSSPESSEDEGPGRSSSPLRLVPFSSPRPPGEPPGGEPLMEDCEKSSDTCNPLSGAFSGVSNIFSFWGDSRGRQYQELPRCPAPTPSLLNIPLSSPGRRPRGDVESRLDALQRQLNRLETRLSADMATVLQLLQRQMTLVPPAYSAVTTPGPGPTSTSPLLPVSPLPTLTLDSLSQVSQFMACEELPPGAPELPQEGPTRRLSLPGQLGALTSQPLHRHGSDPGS

Structure (SMILES) | Ki [1] [nM] | logD [2] | CLhep predicted [3] [L/h/kg] | IC50 [4] [nM] | Kp at 2 h [5] | Drug uptake [6] [nmol/g] | concentration at 2 h [7] [µM] | concentration at 2 h [8] [µM] | Ratio [9]
C[C@H]1NC(c2cc(C#N)ccn2)=NC1(c1ccc(F)cc1)c1ccc(F)cc1 | 300 |  |  |  |  |  |  |  | 
C[C@@H]1NC(c2cc(Cl)ccn2)=N[C@@]1(c1ccc(F)cc1)c1ccc(F)nc1 | 1.8 | 3.8 | 3.48 |  |  |  |  |  | 
C[C@@H]1NC(c2cccc(C#N)n2)=N[C@@]1(c1ccc(F)cc1)c1ccc(F)nc1 | 5.9 | 3.3 | 0.78 | 6930 |  |  |  |  | 
C[C@@H]1NC(c2cccc(S(C)(=O)=O)c2)=N[C@@]1(c1ccc(F)cc1)c1ccc(F)nc1 | 2.5 | 2.9 | 0.36 | > 10000 |  |  |  |  | 
C[C@@H]1NC(c2cccc(C#N)c2)=N[C@@]1(c1ccc(F)cc1)c1ccc(F)nc1 | 0.8 | 3.6 | 0.54 |  | 2.3 | 6.1 | 0.13 | 2.6 | 
Fc1ccc(C2(c3ccc(F)cc3)CNC(c3cnccn3)=N2)cc1 | 4.3 | 3.5 | 3.06 | 3400 |  | 5.9 |  |  | 0.011
CC[C@@H]1NC(c2cc(C#N)ccn2)=NC1(c1ccc(F)cc1)c1ccc(F)cc1 | 2.6 |  |  | 490 |  |  |  |  | 
C[C@@H]1NC(c2cccc(=O)[nH]2)=N[C@@]1(c1ccc(F)cc1)c1ccc(F)nc1 |  | 2.4 |  |  | 0.1 | 0.36 | 0.05 | 3.7 | 
C[C@@H]1NC(c2cc(C#N)ccn2)=NC1(c1ccc(F)cc1)c1ccc(F)cc1 | 1 | 4.1 | 1.68 |  |  |  |  |  | 
C[C@@H]1NC(c2cncc(C#N)c2)=N[C@@]1(c1ccc(F)cc1)c1ccc(F)nc1 | 3.2 | 2.9 | 0.72 | > 10000 | 1.2 | 5.3 | 0.46 | 4.4 | 0.087
C[C@@H]1NC(c2cnsn2)=N[C@@]1(c1ccc(F)cc1)c1ccc(F)nc1 | 2 | 3.1 | 3.48 |  |  |  |  |  | 
C[C@@H]1NC(c2cc(C(N)=O)ccn2)=N[C@@]1(c1ccc(F)cc1)c1ccc(F)nc1 | 5.1 | 2.4 | 0.42 |  |  |  |  |  | 
C[C@@H]1NC(c2cnccn2)=NC1(c1ccc(F)cc1)c1ccc(F)cc1 | 1.9 | 3.7 | 3.42 | > 10000 |  |  |  |  | 
N#Cc1cccc(C2=NC(c3ccc(F)cc3)(c3ccc(F)cc3)CN2)c1 |  |  |  |  |  | 8.1 |  |  | 0.003
N#Cc1ccnc(C2=NC(c3ccc(F)cc3)(c3ccc(F)cc3)[C@H](CO)N2)c1 | 3 | 3.4 | 0.66 | 6100 | 2.1 | 2.3 | 0.057 | 1.1 | 0.025
COc1ccnc(C2=N[C@@](c3ccc(F)cc3)(c3ccc(F)nc3)[C@H](C)N2)c1 | 2.5 | 3.6 | 3.48 |  |  |  |  |  | 
COc1ccc([C@]2(c3ccc(F)cc3)N=C(c3cc(C#N)ccn3)N[C@H]2C)cn1 | 1.1 | 3.5 | 2.64 |  |  |  |  |  | 
C[C@@H]1NC(c2cnccn2)=N[C@@]1(c1ccc(F)cc1)c1ccc(F)nc1 | 2.2 | 2.5 | 2.52 |  |  |  |  |  | 
C[C@@H]1NC(c2cc(C#N)ccn2)=N[C@]1(c1ccc(F)cc1)c1ccc(F)nc1 |  | 2.9 | 3.36 |  |  |  |  |  | 
N#Cc1ccnc(C2=NC(c3ccc(F)cc3)(c3ccc(F)cc3)CN2)c1 | 2 | 4 | 0.72 | 101 |  | 6.4 |  |  | 0.004
C[C@@H]1NC(c2cc(C#N)ccn2)=N[C@@]1(c1ccc(F)cc1)c1ccc(=O)[nH]c1 | 145 |  |  |  |  |  |  |  | 
C[C@@H]1NC(c2nccs2)=N[C@@]1(c1ccc(F)cc1)c1ccc(F)nc1 | 4.1 | 3 |  | > 10000 |  |  |  |  | 
C[C@@H]1NC(c2nccc(C#N)n2)=N[C@@]1(c1ccc(F)cc1)c1ccc(F)nc1 | 3.6 | 2.2 | 1.8 |  |  |  |  |  | 
C[C@@H]1NC(c2ccnc(C#N)c2)=N[C@@]1(c1ccc(F)cc1)c1ccc(F)nc1 | 1 | 3.2 | 0.78 | > 10000 | 0.9 | 3.2 | 0.22 | 3.7 | 0.069
CCC[C@@H]1NC(c2cc(C#N)ccn2)=NC1(c1ccc(F)cc1)c1ccc(F)cc1 | 8.6 |  |  | 490 |  |  |  |  | 
C[C@@H]1NC(c2cc(C#N)ccn2)=NC1(c1ccc(F)nc1)c1ccc(F)nc1 | 3.1 | 2.2 | 3.12 | > 10000 |  |  |  |  | 
